According to ChEMBL document CHEMBL1629697, “Endocannabinoids inhibit the growth of free-living amoebae” (Antimicrob Agents Chemother, 2010):
Active and inactive are the calls of the source. The calls are words filed in the database; no cut-off is given here.

Experiments:
Acanthamoeba castellanii [1] = experiment: Antimicrobial activity against Acanthamoeba castellanii assessed as decrease in viable cell concentration at 20 ug/ml after 3 days by hemocytometer; type: functional, organism-based
Summary of the method: (§1)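 Amoebae maintained at 30°C on E. coli lawns on nonnutrient agar, then axenic at 37°C in SCGYEM. Seeded day 0 at 2 × 10^5 cells/ml in SCGYEM with or without endocannabinoid, added in ethanol (0.05% final); vehicle controls contained ethanol. Tubes incubated slanted at 37°C; cell concentration counted daily by hemocytometer through day 3.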

Acanthamoeba castellanii [2] = experiment: Antimicrobial activity against Acanthamoeba castellanii after 3 days by hemocytometer; type: functional, organism-based; conditions: 72 h; summary of the method: as §1
Acanthamoeba castellanii [3] = experiment: Antimicrobial activity against Acanthamoeba castellanii assessed as growth inhibition at 5 ug/ml after 3 days by hemocytometer; type: functional, organism-based; summary of the method: as §1
Acanthamoeba castellanii [4] = experiment: Antimicrobial activity against Acanthamoeba castellanii assessed as growth inhibition at 2 ug/ml after 3 days by hemocytometer; type: functional, organism-based; summary of the method: as §1
Hartmannella vermiformis [5] = experiment: Antimicrobial activity against Hartmannella vermiformis assessed as growth inhibition at 10 ug/ml upto 3 days by hemocytometer; type: functional; conditions: Vermamoeba vermiformis; summary of the method: as §1
Willaertia magna [6] = experiment: Antimicrobial activity against Willaertia magna c2c Maky ATCC PTA-7824 assessed as growth inhibition at 5 ug/ml after 3 days by hemocytometer; type: functional; summary of the method: as §1
Willaertia magna [7] = experiment: Antimicrobial activity against Willaertia magna c2c Maky ATCC PTA-7824 after 3 days by hemocytometer; type: functional; conditions: c2c Maky ATCC PTA-7824, 72 h; summary of the method: as §1
Hartmannella vermiformis [8] = experiment: Antimicrobial activity against Hartmannella vermiformis assessed as growth inhibition at 2 ug/ml after 3 days by hemocytometer; type: functional; conditions: Vermamoeba vermiformis; summary of the method: as §1
Hartmannella vermiformis [9] = experiment: Antimicrobial activity against Hartmannella vermiformis after 3 days by hemocytometer; type: functional; conditions: Vermamoeba vermiformis, 72 h; summary of the method: as §1
Willaertia magna [10] = experiment: Antimicrobial activity against Willaertia magna c2c Maky ATCC PTA-7824 assessed as growth inhibition at 2 ug/ml after 3 days by hemocytometer; type: functional; summary of the method: as §1
Hartmannella vermiformis [11] = experiment: Antimicrobial activity against Hartmannella vermiformis assessed as decrease in viable cell concentration at 20 ug/ml after 3 days by hemocytometer; type: functional; conditions: Vermamoeba vermiformis; summary of the method: as §1
Hartmannella vermiformis [12] = experiment: Antimicrobial activity against Hartmannella vermiformis assessed as growth inhibition at 5 ug/ml after 3 days by hemocytometer; type: functional; conditions: Vermamoeba vermiformis; summary of the method: as §1
Willaertia magna [13] = experiment: Antimicrobial activity against Willaertia magna c2c Maky ATCC PTA-7824 assessed as growth inhibition at 10 ug/ml upto 3 days by hemocytometer; type: functional; summary of the method: as §1
Acanthamoeba castellanii [14] = experiment: Antimicrobial activity against Acanthamoeba castellanii assessed as growth inhibition at 10 ug/ml upto 3 days by hemocytometer; type: functional, organism-based; summary of the method: as §1
Acanthamoeba castellanii [15] = experiment: Antimicrobial activity against Acanthamoeba castellanii assessed as growth inhibition at 10 ug/ml after 3 days by hemocytometer relative to control; type: functional; conditions: 72 h; summary of the method: as §1
Hartmannella vermiformis [16] = experiment: Antimicrobial activity against Hartmannella vermiformis assessed as growth inhibition at 10 ug/ml after 3 days by hemocytometer relative to control; type: functional; conditions: Vermamoeba vermiformis, 72 h, read-out: INH; summary of the method: as §1
Willaertia magna [17] = experiment: Antimicrobial activity against Willaertia magna c2c Maky ATCC PTA-7824 assessed as growth inhibition at 10 ug/ml after 3 days by hemocytometer relative to control; type: functional; conditions: c2c Maky ATCC PTA-7824, 72 h, read-out: INH; summary of the method: as §1
Willaertia magna [18] = experiment: Antimicrobial activity against Willaertia magna c2c Maky ATCC PTA-7824 assessed as decrease in viable cell concentration at 20 ug/ml after 3 days by hemocytometer; type: functional; summary of the method: as §1

Structure (SMILES): CCCCC/C=C\C/C=C\C/C=C\C/C=C\CCCC(=O)NCCO [ANANDAMIDE]
- inhibition (Acanthamoeba castellanii [1]): Active
- IC50 (Acanthamoeba castellanii [2]): 17 µM
- inhibition (Acanthamoeba castellanii [3]): Active
- inhibition (Acanthamoeba castellanii [4]): Active
- inhibition (Hartmannella vermiformis [5]): Active
- inhibition (Willaertia magna [6]): Active
- IC50 (Willaertia magna [7]): 20 µM
- inhibition (Hartmannella vermiformis [8]): Active
- IC50 (Hartmannella vermiformis [9]): 14 µM
- inhibition (Willaertia magna [10]): Active
- inhibition (Hartmannella vermiformis [11]): Active
- inhibition (Hartmannella vermiformis [12]): Active
- inhibition (Willaertia magna [13]): Active
- inhibition (Acanthamoeba castellanii [14]): Active
- inhibition at 10 µg/mL (Acanthamoeba castellanii [15]): 68%
- inhibition at 10 µg/mL (Hartmannella vermiformis [16]): 96%
- inhibition at 10 µg/mL (Willaertia magna [17]): 58%
- inhibition (Willaertia magna [18]): Active
